Laboratory results reported in ChEMBL document CHEMBL4396907, “Structure-activity relationship study and biological evaluation of SAC-Garlic acid conjugates as novel anti-inflammatory agents” (Eur J Med Chem, 2019).
The source made the active and inactive calls. The rule behind the calls is not given here.

How the values were obtained:
Toll-like receptor 2 = Toll-like receptor 2 (Mus musculus, UniProt Q9QUN7); assay: Antagonist activity at TLR2 in mouse RAW264.7 cells assessed as PAM3CSK4-induced NO production measured after 24 hrs by Griess assay; type: cell-based
Method in brief: (§1)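 RAW 264.7 cells in DMEM/10% FBS/pen-strep, 80,000 per well, preincubated 24 h at 37 °C, 5% CO2. Nonadherent cells removed, medium changed to plain DMEM. Cells co-treated with compound and 200 ng/mL Pam3CSK4 for 24 h. Nitrite in supernatant measured by modified Griess reagent (sulfanilic acid/phosphoric acid, then naphthylethylenediamine), read at OD560. Triplicate.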

[1] = target: Toll-like receptor 2 (Mus musculus) (UniProt Q9QUN7); assay: Antagonist activity at TLR2 in mouse RAW264.7 cells assessed as PAM3CSK4-induced NO production at 150 uM measured after 24 hrs by Griess assay; type: cell-based; method in brief: as §1
RAW264.7 = assay: Cytotoxicity against mouse RAW264.7 cells assessed as effect on cell viability at 6.25 to 100 uM cotreated with PAM3CSK4 measured after 24 hrs by MTT assay; type: cell-based; conditions: raw264.7, 24 h
Method in brief: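 RAW 264.7 cells, 80,000 per well, grown 24 h in DMEM/10% FBS/pen-strep. Medium then switched to plain DMEM containing compound plus Pam3CSK4 (final 200 ng/ml) for 24 h. MTT (5 mg/ml stock in PBS) added for 4 h, formazan dissolved in DMSO, absorbance read at 450 nm.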

[2] = target: Toll-like receptor 2 (Homo sapiens) (UniProt O60603); assay: Inhibition of TLR2 in human HEK-Blue hTLR2 cells assessed as suppression of PAM3CSK4-induced SEAP signaling at 25 uM after 24 hrs by quanti-blue assay relative to control; type: cell-based
Method in brief: (§2)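 HEK-Blue hTLR2 cells (human TLR2, CD14 and NF-κB/AP-1-driven SEAP reporter), 4×10^4 per well, grown 24 h in DMEM/10% FBS. Changed to plain DMEM with compound (0–100 µM) plus 20 ng/ml Pam3CSK4 (TLR1/2) or 20 ng/ml Pam2CSK4 (TLR2/6) for 24 h. Supernatant SEAP read with QUANTI-Blue at 37 °C, OD620 after 15–30 min. Mean ± SD of three independent experiments.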

[3] = target: Toll-like receptor 2 (Homo sapiens) (UniProt O60603); assay: Inhibition of TLR2 in human HEK-Blue hTLR2 cells assessed as suppression of PAM3CSK4-induced SEAP signaling after 24 hrs by quanti-blue assay; type: cell-based; method in brief: as §2
[4] = target: Toll-like receptor 3 (Homo sapiens) (UniProt O15455); assay: Inhibition of Poly:IC-induced TLR3 activation in human HEK-Blue hTLR3 cells; type: cell-based
Method in brief: (§3)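 HEK-Blue hTLR4 or hTLR3 reporter cells, 4×10^4 per well, grown 24 h, then switched to plain DMEM with compound (0–50 µM). Stimulant was 20 ng/ml LPS for hTLR4 and 20 µg/ml Poly:IC for hTLR3, for 24 h. Supernatant SEAP measured by QUANTI-Blue at OD620. Vehicle as negative control. Three independent experiments.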

[5] = target: Toll-like receptor 1/2 (Homo sapiens) (UniProt O60603+Q15399); assay: Inhibition of PAM3CSK4-induced TLR1/2 activation in human HEK-Blue hTLR2 cells; type: cell-based; method in brief: as §2
TLR2/TLR6 (Homo sapiens) = TLR2/TLR6 (Homo sapiens) (UniProt O60603+Q9Y2C9); assay: Inhibition of PAM2CSK4-induced TLR2/6 activation in human HEK-Blue hTLR2 cells; type: cell-based; method in brief: as §2
[6] = target: Toll-like receptor 4 (Homo sapiens) (UniProt O00206); assay: Inhibition of LPS-induced TLR4 activation in human HEK-Blue hTLR4 cells; type: cell-based; method in brief: as §3
[7] = Inhibition of PAM3CSK4-induced TLR2 expression in human HEK-Blue Htlr2 cells at 12.5 uM by Western blot analysis relative to control; type: functional; conditions: HEK-Blue hTLR2, read-out: INH
Method in brief: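 HEK-Blue hTLR2 cells, 1.5×10^6 per well, grown 24 h, then in plain DMEM with compound and 50 ng/mL Pam3CSK4 for 24 h. Lysed in RIPA/PMSF. Equal lysate amounts run on SDS-PAGE and transferred to nitrocellulose. Blocked in 5% milk, probed overnight at 4 °C with anti-TLR2, then HRP secondary.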

[8] = target: Toll-like receptor 2 (Homo sapiens) (UniProt O60603); assay: Inhibition of TLR2 in human PBMC cells assessed as PAM3CSK4-induced TLR1/2 heterodimerization formation by immunoprecipitation assay; type: cell-based
Method in brief: (§4)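 Human PBMC, 10^6 cells/mL, given vehicle, Pam3CSK4 (50 ng/mL) or Pam2CSK4 (50 ng/mL) with compound for 24 h. Lysates incubated with anti-TLR2 overnight at 4 °C, then protein A agarose for 4 h. Beads washed three times and boiled in SDS buffer. Immunoprecipitates blotted for TLR1, TLR2, TLR6 and MyD88.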

[9] = target: Toll-like receptor 2 (Homo sapiens) (UniProt O60603); assay: Inhibition of TLR2 in human PBMC cells assessed as PAM2CSK4-induced TLR2/6 heterodimerization formation by immunoprecipitation assay; type: cell-based; method in brief: as §4
[10] = target: Toll-like receptor 2 (Homo sapiens) (UniProt O60603); assay: Inhibition of TLR2 in human PBMC cells assessed as PAM3CSK4-induced TLR2/Myd88 heterodimerization formation by immunoprecipitation assay; type: cell-based; method in brief: as §4
[11] = target: Toll-like receptor 2 (Mus musculus) (UniProt Q9QUN7); assay: Inhibition of TLR2 in mouse RAW264.7 cells assessed as decrease in PAM3CSK4 induced TNF-alpha expression at 25 uM measured after 24 hrs by ELISA relative to control; type: cell-based
Method in brief: (§5)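 RAW 264.7 cells or human PBMC, 1×10^6 per well in DMEM/10% FBS/pen-strep, treated with compound plus 50 ng/ml Pam3CSK4 for 24 h at 37 °C. Supernatants frozen at −80 °C. TNF-α measured by sandwich ELISA against recombinant standards, triplicate samples. Mean ± SD, three independent experiments.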

[12] = target: Toll-like receptor 2 (Homo sapiens) (UniProt O60603); assay: Inhibition of TLR2 in human PBMC cells assessed as decrease in PAM3CSK4 induced TNF-alpha expression at 12.5 uM measured after 24 hrs by ELISA relative to control; type: cell-based; method in brief: as §5
[13] = target: Toll-like receptor 2 (Mus musculus) (UniProt Q9QUN7); assay: Inhibition of TLR2 in mouse RAW264.7 cells assessed as decrease in PAM3CSK4 induced TNF-alpha expression measured after 24 hrs by ELISA; type: cell-based; method in brief: as §5
[14] = target: Toll-like receptor 2 (Homo sapiens) (UniProt O60603); assay: Inhibition of TLR2 in human PBMC cells assessed as PAM2CSK4-induced TLR2/Myd88 heterodimerization formation by immunoprecipitation assay; type: cell-based; method in brief: as §4
[15] = target: Toll-like receptor 2 (Homo sapiens) (UniProt O60603); assay: Inhibition of TLR2 in human THP1 assessed as decrease in PAM3CSK4 induced TNF-alpha expression measured after 4 hrs by ELISA

Toll-like receptor 2 (Mus musculus), sequence (Q9QUN7 whole entry): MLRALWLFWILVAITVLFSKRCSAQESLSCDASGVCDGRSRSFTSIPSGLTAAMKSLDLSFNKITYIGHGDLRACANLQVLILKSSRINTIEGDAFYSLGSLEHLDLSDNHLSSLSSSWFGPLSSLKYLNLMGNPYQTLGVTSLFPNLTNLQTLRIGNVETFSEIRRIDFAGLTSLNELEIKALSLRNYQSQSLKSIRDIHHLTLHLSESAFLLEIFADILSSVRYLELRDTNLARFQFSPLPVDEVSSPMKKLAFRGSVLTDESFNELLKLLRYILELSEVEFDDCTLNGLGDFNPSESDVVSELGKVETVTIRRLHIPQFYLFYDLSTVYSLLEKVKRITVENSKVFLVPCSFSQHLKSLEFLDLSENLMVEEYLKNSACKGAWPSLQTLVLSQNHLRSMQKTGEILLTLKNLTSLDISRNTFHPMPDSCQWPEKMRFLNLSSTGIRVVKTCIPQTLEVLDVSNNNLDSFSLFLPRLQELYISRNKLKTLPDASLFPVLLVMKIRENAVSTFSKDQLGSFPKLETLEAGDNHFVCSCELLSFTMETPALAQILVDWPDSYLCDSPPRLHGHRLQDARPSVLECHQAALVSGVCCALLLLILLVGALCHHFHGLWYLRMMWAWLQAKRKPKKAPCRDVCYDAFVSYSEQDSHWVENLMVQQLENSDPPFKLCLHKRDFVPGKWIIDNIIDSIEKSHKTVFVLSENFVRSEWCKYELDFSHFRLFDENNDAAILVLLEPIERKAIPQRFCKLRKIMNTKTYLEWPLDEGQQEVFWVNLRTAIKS
Toll-like receptor 2, sequence (Q9QUN7 whole entry): as above
Toll-like receptor 2 (Homo sapiens), sequence (O60603 whole entry): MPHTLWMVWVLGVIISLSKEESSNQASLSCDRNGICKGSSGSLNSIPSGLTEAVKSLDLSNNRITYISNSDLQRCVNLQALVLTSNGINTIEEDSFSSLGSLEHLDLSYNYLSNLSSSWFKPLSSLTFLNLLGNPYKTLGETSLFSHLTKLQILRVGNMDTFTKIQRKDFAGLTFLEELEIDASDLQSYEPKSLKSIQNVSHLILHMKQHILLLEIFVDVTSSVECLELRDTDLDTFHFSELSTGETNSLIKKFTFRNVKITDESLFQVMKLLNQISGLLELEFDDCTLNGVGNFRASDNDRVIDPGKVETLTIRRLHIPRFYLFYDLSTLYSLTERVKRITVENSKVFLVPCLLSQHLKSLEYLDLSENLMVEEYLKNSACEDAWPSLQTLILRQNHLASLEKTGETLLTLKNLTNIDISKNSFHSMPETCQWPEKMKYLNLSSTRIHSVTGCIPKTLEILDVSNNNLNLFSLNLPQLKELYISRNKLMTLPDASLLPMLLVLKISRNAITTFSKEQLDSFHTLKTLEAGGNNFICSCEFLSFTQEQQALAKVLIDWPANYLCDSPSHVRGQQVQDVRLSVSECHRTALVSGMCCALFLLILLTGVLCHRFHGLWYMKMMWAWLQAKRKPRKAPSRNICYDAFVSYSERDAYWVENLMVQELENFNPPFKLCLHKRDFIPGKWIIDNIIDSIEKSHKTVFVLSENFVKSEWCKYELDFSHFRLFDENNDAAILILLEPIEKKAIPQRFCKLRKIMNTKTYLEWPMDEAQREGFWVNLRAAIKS
Toll-like receptor 4 (Homo sapiens), sequence (O00206 whole entry): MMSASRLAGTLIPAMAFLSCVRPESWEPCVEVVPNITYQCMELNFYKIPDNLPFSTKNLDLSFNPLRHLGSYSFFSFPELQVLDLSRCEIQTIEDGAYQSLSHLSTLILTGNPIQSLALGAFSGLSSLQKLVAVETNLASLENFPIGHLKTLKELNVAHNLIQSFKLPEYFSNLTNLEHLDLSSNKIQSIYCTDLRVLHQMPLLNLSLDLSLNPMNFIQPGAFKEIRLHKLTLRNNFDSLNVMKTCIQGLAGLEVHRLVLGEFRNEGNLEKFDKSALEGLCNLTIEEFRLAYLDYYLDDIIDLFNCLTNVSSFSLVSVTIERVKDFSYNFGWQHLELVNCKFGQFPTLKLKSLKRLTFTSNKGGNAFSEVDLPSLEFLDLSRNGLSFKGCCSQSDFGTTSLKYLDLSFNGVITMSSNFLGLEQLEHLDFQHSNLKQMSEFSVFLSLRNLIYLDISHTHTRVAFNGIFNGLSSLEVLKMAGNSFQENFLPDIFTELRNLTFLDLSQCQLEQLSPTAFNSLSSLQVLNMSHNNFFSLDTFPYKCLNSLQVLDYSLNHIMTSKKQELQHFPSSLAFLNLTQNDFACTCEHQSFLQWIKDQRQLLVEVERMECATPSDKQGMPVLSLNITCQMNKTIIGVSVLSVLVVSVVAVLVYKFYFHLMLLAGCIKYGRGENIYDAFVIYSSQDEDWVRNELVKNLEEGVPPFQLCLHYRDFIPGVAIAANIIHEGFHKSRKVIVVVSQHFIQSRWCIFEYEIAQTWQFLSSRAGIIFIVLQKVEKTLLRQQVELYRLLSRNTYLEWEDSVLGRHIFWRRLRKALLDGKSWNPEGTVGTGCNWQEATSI
Toll-like receptor 3 (Homo sapiens), sequence (O15455 whole entry): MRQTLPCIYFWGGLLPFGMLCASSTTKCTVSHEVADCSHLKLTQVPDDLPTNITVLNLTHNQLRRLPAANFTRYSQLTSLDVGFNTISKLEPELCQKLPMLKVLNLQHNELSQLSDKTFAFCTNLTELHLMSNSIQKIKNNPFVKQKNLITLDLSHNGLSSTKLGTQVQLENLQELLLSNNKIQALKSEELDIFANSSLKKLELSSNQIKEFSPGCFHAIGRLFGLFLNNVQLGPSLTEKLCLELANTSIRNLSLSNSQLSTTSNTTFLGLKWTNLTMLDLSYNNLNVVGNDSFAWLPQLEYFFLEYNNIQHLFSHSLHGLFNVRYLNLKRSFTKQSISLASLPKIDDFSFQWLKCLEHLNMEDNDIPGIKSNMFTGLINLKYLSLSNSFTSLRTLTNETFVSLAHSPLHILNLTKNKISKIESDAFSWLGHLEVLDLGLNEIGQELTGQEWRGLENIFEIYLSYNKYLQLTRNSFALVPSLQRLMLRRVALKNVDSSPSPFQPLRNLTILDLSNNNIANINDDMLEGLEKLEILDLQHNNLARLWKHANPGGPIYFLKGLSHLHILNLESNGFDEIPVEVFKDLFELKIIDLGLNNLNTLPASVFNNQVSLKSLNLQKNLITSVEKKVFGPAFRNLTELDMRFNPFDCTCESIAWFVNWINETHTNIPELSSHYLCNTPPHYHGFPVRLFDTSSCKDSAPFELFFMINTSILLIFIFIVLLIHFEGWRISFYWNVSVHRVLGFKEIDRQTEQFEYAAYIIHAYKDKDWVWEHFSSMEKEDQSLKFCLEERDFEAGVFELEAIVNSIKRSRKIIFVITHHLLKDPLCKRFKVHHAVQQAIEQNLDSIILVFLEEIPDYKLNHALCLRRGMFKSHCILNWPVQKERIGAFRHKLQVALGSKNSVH

SMILES | IC50 (Toll-like receptor 2) [µM] | also measured
O=C(O)c1cc(O)c(O)c(O)c1 [GALLIC ACID] | 69.3 | 
COC(=O)[C@@H](N)CSCc1ccccc1 | 117 | 
C=CCCSC[C@H](N)C(=O)O |  | Activity [1]: inactive
C=CCCCSC[C@H](NC(=O)c1cc(O)cc(O)c1)C(=O)OC | 57.7 | 
C#CCSC[C@H](N)C(=O)O |  | Activity [1]: inactive
C=CCSC[C@H](NC(=O)c1cc(OC)c(OC)c(OC)c1)C(=O)OC | 49.3 | 
C#CCSC[C@H](N)C(=O)OC | 94.4 | 
C=CCCCSC[C@H](NC(=O)c1cc(OC)c(OC)c(OC)c1)C(=O)OC | 22.5 | Activity (RAW264.7): Non-Toxic; inhibition [2]: 50%; inhibition [3]: Dose-dependent effect; inhibition [4]: inactive; inhibition [5]: Active; inhibition (TLR2/TLR6 (Homo sapiens)): Active; inhibition [6]: inactive; inhibition at 12.5 µM [7]: > 90%; inhibition [8]: Active; inhibition [9]: Active; inhibition [10]: Active; inhibition [11]: 50%; inhibition [12]: > 95%; inhibition [13]: Dose-dependent effect; inhibition [14]: Active; inhibition [15]: Active
C=CCSC[C@H](N)C(=O)OC | 54.4 | 
COC(=O)[C@H](CSCc1ccccc1)NC(=O)c1cc(OC)c(OC)c(OC)c1 | 32.6 | 
C#CCSC[C@H](NC(=O)c1cc(O)cc(O)c1)C(=O)OC | 41.8 | 
C#CCSC[C@H](NC(=O)c1cc(O)c(O)c(O)c1)C(=O)OC | 71.5 | 
O=C(O)c1cc(O)cc(O)c1 [3,5-DIHYDROXYBENZOIC ACID] | 117 | 
C=CCCCSC[C@H](NC(=O)c1cc(O)c(O)c(O)c1)C(=O)OC | 39.2 | 
C#CCSC[C@H](NC(=O)c1ccc(O)cc1)C(=O)OC | 54.8 | 
C=CCCSC[C@H](NC(=O)c1cc(O)c(O)c(O)c1)C(=O)OC | 57.7 | 
N[C@@H](CSCc1ccc(F)cc1)C(=O)O |  | Activity [1]: inactive
COC(=O)[C@H](CSCc1ccc(F)cc1)NC(=O)c1cc(O)c(O)c(O)c1 | 50.2 | 
C=CCSC[C@H](N)C(=O)O |  | inhibition [3]: inactive; Activity [1]: inactive
COC(=O)[C@H](CSCc1ccc(F)cc1)NC(=O)c1ccc(O)cc1 | 37.3 | 

SMILES | IC50 (Toll-like receptor 2) [µM] | also measured
C=CCCCSC[C@H](N)C(=O)O |  | Activity [1]: inactive
C=CCCSC[C@H](N)C(=O)OC | 45.5 | 
C=CCSC[C@H](NC(=O)c1ccc(O)cc1)C(=O)OC | 40.5 | 
C=CCSC[C@H](NC(=O)c1cc(O)c(O)c(O)c1)C(=O)OC | 52.1 | 
COc1cc(C(=O)O)cc(OC)c1OC [3,4,5-TRIMETHOXYBENZOIC ACID] | 53.8 | 
C=CCCSC[C@H](NC(=O)c1ccc(O)cc1)C(=O)OC | 54.9 | 
O=C(O)c1ccc(O)cc1 [PARABEN] | 118 | 
COC(=O)[C@H](CSCc1ccc(F)cc1)NC(=O)c1cc(O)cc(O)c1 | 38.3 | 
N[C@@H](CSCc1ccccc1)C(=O)O |  | Activity [1]: inactive
COC(=O)[C@H](CSCc1ccccc1)NC(=O)c1cc(O)c(O)c(O)c1 | 60.7 | 
C=CCCCSC[C@H](N)C(=O)OC | 31.3 | 
C#CCSC[C@H](NC(=O)c1cc(OC)c(OC)c(OC)c1)C(=O)OC | 53.2 | 
COC(=O)[C@H](CSCc1ccccc1)NC(=O)c1cc(O)cc(O)c1 | 50.5 | 
C=CCSC[C@H](NC(=O)c1cc(O)cc(O)c1)C(=O)OC | 58.5 | 
COC(=O)[C@H](CSCc1ccccc1)NC(=O)c1ccc(O)cc1 | 52.1 | 
COC(=O)[C@H](CSCc1ccc(F)cc1)NC(=O)c1cc(OC)c(OC)c(OC)c1 | 28.6 | 
C=CCCSC[C@H](NC(=O)c1cc(OC)c(OC)c(OC)c1)C(=O)OC | 27.3 | 
COC(=O)[C@@H](N)CSCc1ccc(F)cc1 | 99.6 | 
C=CCCCSC[C@H](NC(=O)c1ccc(O)cc1)C(=O)OC | 53 | 
C=CCCSC[C@H](NC(=O)c1cc(O)cc(O)c1)C(=O)OC | 35.8 | 
